Measurements: ChEMBL document CHEMBL4049434, “Radiolabeled Dibenzodiazepinone-Type Antagonists Give Evidence of Dualsteric Binding at the M2 Muscarinic Acetylcholine Receptor” (J Med Chem, 2017)

Experiments:
[1] = target: T1, Muscarinic acetylcholine receptor M2 (Homo sapiens, UniProt P08172); test: Displacement of [3H]UR-AP060 from human muscarinic acetylcholine receptor M2 expressed in CHOK9 cell homogenate after 3 hrs by liquid scintillation counting assay
T1 sequence (P08172 whole entry): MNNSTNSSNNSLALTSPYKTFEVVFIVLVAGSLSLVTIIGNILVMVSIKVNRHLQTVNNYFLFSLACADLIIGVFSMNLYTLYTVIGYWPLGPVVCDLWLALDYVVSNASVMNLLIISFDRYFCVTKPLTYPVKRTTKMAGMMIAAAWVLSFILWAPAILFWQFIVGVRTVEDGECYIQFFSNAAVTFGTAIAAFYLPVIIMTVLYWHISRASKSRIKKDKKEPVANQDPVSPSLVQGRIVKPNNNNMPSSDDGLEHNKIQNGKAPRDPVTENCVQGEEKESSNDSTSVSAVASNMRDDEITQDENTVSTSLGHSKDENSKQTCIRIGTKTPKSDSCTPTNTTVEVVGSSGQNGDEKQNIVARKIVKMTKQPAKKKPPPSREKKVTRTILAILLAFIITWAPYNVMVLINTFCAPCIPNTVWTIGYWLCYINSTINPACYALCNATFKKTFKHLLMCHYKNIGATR

[2] = target: T1, Muscarinic acetylcholine receptor M2; test: (§1) Competitive antagonist activity at human muscarinic acetylcholine receptor M2 expressed in HEK293 cells coexpressing HA tagged Galpha-protein qi5 assessed as inhibition of 0.1 uM carbachol-induced IP1 accumulation preincubated for 30 mins followed by carbachol addition measured after 1 hr by HTRF assay; type: functional, cell-based
In short: (§2)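 HEK-293 transiently cotransfected with human M2R and Gαqi5-HA. Cells preincubated 30 min with antagonist, then carbachol added (final 0.1, 0.3, 1 or 10 μM), 1 h at 37 °C. IP1 detected by HTRF (620/670 nm emission, 330 nm excitation). At least four independent experiments, each in duplicate.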

[3] = target: T2, Muscarinic acetylcholine receptor M2 (Homo sapiens) (UniProt P08172); test: as §1; type: functional, cell-based; in short: as §2
T2 sequence (whole entry): T1 sequence (P08172 whole entry)

[4] = target: T2, Muscarinic acetylcholine receptor M2 (Homo sapiens); test: Antagonist activity at human muscarinic acetylcholine receptor M2 expressed in HEK293 cells coexpressing HA tagged Galpha-protein qi5 assessed as inhibition of 0.3 uM carbachol-induced IP1 accumulation preincubated for 30 mins followed by carbachol addition measured after 1 hr by HTRF assay; type: functional, cell-based; in short: as §2
[5] = target: T2, Muscarinic acetylcholine receptor M2 (Homo sapiens); test: Binding affinity to human muscarinic acetylcholine receptor M2 expressed in live adherent CHOK9 cells at Kd in presence of 500-fold excess atropine after 2 hrs by liquid scintillation counting assay relative to control; type: cell-based; conditions: tested as the 3H-labelled form
In short: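 Live adherent CHO-hM2 cells in L15 medium with 1% BSA, 23 ± 1 °C, 2 h incubation. Competition at 2 nM radioligand; additional 4, 8, 15 and 30 nM in W84 experiments. […] Saturation data fitted one-site; competition by four-parameter logistic fits; at least three experiments in triplicate.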

[6] = target: Muscarinic acetylcholine receptor M3 (Homo sapiens, UniProt P20309); test: Displacement of [3H]NMS from human muscarinic acetylcholine receptor M3 expressed in CHOK9 cells after 3 hrs by liquid scintillation counting assay; type: cell-based
[7] = target: T2, Muscarinic acetylcholine receptor M2 (Homo sapiens); test: Binding affinity to human muscarinic acetylcholine receptor M2 expressed in CHOK9 cell homogenate after 2 hrs by liquid scintillation counting assay; conditions: tested as the 3H-labelled form
In short: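 CHO-hM2 cell homogenates (25–30 μg protein/well) in L15 medium with 1% BSA, 23 ± 1 °C, 2 h with tritiated dimeric radioligand. Competition used 0.5 nM radioligand; additional 0.4, 1, 2 and 4 nM in W84 experiments. […] Four-parameter logistic fits; at least three experiments in triplicate.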

[8] = target: T2, Muscarinic acetylcholine receptor M2 (Homo sapiens); test: Binding affinity to human muscarinic acetylcholine receptor M2 expressed in CHOK9 cell suspension after 2 hrs by liquid scintillation counting assay; conditions: tested as the 3H-labelled form
[9] = target: T1, Muscarinic acetylcholine receptor M2; test: Displacement of [3H]UNSW-MK259 from human muscarinic acetylcholine receptor M2 expressed in CHOK9 cells after 3 hrs by liquid scintillation counting assay; type: cell-based
[10] = target: T2, Muscarinic acetylcholine receptor M2 (Homo sapiens); test: Binding affinity to human muscarinic acetylcholine receptor M2 expressed in CHOK9 cell suspension at Kd in presence of 500-fold excess atropine after 2 hrs by liquid scintillation counting assay relative to control; conditions: tested as the 3H-labelled form
[11] = Chemical stability of the compound in PBS buffer at pH 7.4 after 48 hrs by HPLC analysis; type: physicochemical; conditions: pH 7.4, 48 h
In short: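 Compound at 100 μM final (from 10 mM stock) in PBS pH 7.4 at 22 ± 1 °C; samples taken at 0, 24 and 48 h, mixed with acetonitrile/1% aq TFA 2:8, analysed by RP-HPLC at 220 nm.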

[12] = target: T3, Muscarinic acetylcholine receptor M5 (Homo sapiens, UniProt P08912); test: Displacement of [3H]NMS from human muscarinic acetylcholine receptor M5 expressed in CHOK9 cells after 3 hrs by liquid scintillation counting assay; type: cell-based
T3 sequence (P08912 whole entry): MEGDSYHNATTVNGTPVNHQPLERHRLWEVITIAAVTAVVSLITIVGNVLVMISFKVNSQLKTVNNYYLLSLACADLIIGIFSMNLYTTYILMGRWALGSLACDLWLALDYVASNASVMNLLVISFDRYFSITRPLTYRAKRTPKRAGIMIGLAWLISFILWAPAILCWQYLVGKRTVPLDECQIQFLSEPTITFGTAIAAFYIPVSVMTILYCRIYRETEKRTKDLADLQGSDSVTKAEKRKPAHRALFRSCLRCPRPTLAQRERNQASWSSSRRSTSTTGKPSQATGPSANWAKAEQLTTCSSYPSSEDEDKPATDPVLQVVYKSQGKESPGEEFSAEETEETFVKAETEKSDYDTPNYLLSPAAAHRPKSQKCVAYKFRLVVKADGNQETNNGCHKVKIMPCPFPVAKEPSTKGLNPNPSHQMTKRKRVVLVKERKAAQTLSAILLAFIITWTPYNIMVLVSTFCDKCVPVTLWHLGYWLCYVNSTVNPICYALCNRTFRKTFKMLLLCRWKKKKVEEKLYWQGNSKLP

[13] = target: T2, Muscarinic acetylcholine receptor M2 (Homo sapiens); test: Binding affinity to human muscarinic acetylcholine receptor M2 expressed in CHOK9 cells assessed as dissociation half life after 105 mins by liquid scintillation counting assay; type: cell-based; conditions: tested as the 3H-labelled form
[14] = target: T4, Muscarinic acetylcholine receptor M4 (Homo sapiens, UniProt P08173); test: Displacement of [3H]NMS from human muscarinic acetylcholine receptor M4 expressed in CHOK9 cells after 3 hrs by liquid scintillation counting assay; type: cell-based
T4 sequence (P08173 whole entry): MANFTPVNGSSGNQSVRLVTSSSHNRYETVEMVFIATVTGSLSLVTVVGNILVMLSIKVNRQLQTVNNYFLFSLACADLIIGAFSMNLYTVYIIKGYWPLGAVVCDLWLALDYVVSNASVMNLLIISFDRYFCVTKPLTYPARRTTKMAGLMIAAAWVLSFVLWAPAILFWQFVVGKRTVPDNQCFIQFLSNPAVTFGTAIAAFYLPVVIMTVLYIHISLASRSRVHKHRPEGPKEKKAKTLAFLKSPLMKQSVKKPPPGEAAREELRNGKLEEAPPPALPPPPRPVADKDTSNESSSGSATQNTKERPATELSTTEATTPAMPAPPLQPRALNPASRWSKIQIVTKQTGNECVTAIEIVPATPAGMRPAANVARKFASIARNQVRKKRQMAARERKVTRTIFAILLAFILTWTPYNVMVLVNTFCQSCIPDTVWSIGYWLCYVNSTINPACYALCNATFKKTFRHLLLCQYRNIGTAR

Muscarinic acetylcholine receptor M3, sequence (P20309 whole entry): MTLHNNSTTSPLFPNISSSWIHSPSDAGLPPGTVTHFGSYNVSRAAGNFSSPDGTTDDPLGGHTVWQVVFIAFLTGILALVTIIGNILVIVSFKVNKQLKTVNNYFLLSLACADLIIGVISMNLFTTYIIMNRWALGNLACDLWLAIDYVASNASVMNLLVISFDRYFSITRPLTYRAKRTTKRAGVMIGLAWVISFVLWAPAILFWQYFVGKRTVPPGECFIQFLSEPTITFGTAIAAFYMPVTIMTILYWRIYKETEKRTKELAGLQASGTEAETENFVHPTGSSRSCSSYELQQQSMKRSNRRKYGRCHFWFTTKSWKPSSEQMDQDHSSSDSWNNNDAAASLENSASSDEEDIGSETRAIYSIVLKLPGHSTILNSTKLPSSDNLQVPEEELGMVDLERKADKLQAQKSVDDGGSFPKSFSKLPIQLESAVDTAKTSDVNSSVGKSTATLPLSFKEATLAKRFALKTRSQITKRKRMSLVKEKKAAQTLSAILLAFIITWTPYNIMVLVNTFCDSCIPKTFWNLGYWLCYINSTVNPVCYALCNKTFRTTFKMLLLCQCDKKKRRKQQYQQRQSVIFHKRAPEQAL

Ki [1]: 1.05 nM
IC50 [2]: 16.6 nM
inhibition [3]: Dose-dependent effect
inhibition [4]: Dose-dependent effect
pKb [4]: 7.36
Activity [5]: > 60%
Ki [6]: 15.5 nM
Bmax (disintegrations/minute) [7]: 620
Bmax (disintegrations/minute) [8]: 1800
Ki [9]: 0.107 nM
Activity [10]: < 15%
Stability [11]: Stable
Ki [12]: 22.9 nM
T1/2 [13]: 1.1 h
Ki [14]: 0.468 nM
Structure (SMILES): CCC(=O)NCc1cc(C(=O)NCCNC(=O)CCc2cn(CCCCC3CCN(CC(=O)N4c5ccccc5NC(=O)c5ccccc54)CC3)cn2)cc(C(=O)NCCNC(=O)CCc2cn(CCCCC3CCN(CC(=O)N4c5ccccc5NC(=O)c5ccccc54)CC3)cn2)c1.O=C(O)C(F)(F)F.O=C(O)C(F)(F)F.O=C(O)C(F)(F)F.O=C(O)C(F)(F)F
